# mABHD4 FP: ABHD4 inhibitors, primary screen, biochemical, fluorescence polarization, mouse; (Lyso)-N-acylphosphatidylethanolamine lipase (Mus musculus), Q8VD66; purified mABHD4, FP-Rh probe fluorescence polarization; inhibition, % at 8.92 µM; 0.54% of 370,000 active; AID 720543, 2013;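 active = inhibition exceeding the mean over every tested compound plus 3 SD, cut at about 30% in these data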;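 note: 0% = plate median of compound wells and 100% = S159A mutant with DMSO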
#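 Doses – 8.92 µM, single dose · Material – wild-type mouse ABHD4 protein · Replication – single well per compound (singlicate) · Measure – percent inhibition of probe binding, normalized to plate controls · Schedule – 45 min compound pre-incubation plus 60 min probe step, 25 °C · Detection – fluorescence polarization with parallel and perpendicular emission, 525/598 nm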
# HTRA1 inhibitor: HTRA1 serine protease inhibitors, primary screen, biochemical, fluorescence polarization, HTS | Q92743 | recombinant HTRA1, FP-rhodamine activity-based probe | inhibition, % at 5.96 µM | 0.5% of 340,000 active; in the data active = inhibition above about 36%;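 note: 0% = enzyme with DMSO and 100% = wells lacking enzyme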
# DAGLB inh: DAGLB lipase inhibitors, primary screen, biochemical, fluorescence, HTS; inhibition, % at 5.17 µM; Diacylglycerol lipase-beta (Homo sapiens), Q8NCG7; AID 504411, 2011; HEK293T DAGLB membrane lysate, EnzChek fluorogenic substrate; 0.059% of 340,000 active; in the data active = inhibition above about 34%;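 note: 0% = enzyme with vehicle and 100% = wells lacking enzyme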
# TCR-CD3 inh: inhibitors of human TCR-CD3 interaction, primary screen, biochemical, fluorescence, TAMRA-labeled TCR probe | T-cell receptor (TCR) | inhibition, % at 9.4 µM | 0.37% of 360,000 active | AID 651800, 2012; in the data active = inhibition above about 19%;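 note: recombinant mutant TCR 2C K166C tagged with TAMRA read by polarization; 0% = receptor in buffer alone and 100% = receptor with positive control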
# SIAE primary: human SIAE inhibitors, primary screen, biochemical, fluorescence polarization, FP-Rh probe, 1536-well HTS; SIAE FP-Rh probe binding; inhibition, % at 9.66 µM; 0.69% of 370,000 active; AID 1053197, 2014;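 active = inhibition above a cutoff: mean of compounds within the control limits plus 3 SD of those, cut at about 17% in these data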;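 note: 0% = plate median of compound wells and 100% = probe without SIAE protein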
# Target sequence (Q9HAT2 whole entry, looked up): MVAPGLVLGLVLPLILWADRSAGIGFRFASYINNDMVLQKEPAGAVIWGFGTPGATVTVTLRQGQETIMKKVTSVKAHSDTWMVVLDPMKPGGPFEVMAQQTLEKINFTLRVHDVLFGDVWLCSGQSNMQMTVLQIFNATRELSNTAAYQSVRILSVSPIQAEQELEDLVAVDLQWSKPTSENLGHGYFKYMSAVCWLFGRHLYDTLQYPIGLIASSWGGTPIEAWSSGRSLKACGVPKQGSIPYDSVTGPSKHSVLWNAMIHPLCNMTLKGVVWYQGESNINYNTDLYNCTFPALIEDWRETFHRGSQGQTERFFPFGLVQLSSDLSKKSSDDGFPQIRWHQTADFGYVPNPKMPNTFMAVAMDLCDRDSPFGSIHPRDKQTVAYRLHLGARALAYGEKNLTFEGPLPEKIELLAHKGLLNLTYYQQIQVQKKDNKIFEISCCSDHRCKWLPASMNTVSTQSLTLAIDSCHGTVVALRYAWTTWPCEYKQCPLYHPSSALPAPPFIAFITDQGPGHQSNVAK
# HTRA1 conf: HTRA1 protease inhibitors, retest, confirmation, biochemical, fluorescence polarization; inhibition, % at 5.96 µM; shares compounds with HTRA1 inhibitor; 66% of 1,600 active; recombinant HTRA1, FP-rhodamine activity-based probe;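 active = mean inhibition over three repeats above a set limit taken from the earlier primary screen, cut at about 37% in these data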;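 note: 0% = HTRA1 with DMSO and 100% = wells lacking HTRA1; inhibitors block probe binding so polarization drops and inhibition rises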
# An asterisk follows results filed as active; · = not tested or not shown; + = active, no number. Hits are enriched below; roughly 1.6% of the tested compounds scored in any of these assays.
SMILES,mABHD4 FP,HTRA1 inhibitor,DAGLB inh,TCR-CD3 inh,SIAE primary,HTRA1 conf
Oc1c(CN2CCCCC2)ccc2cccnc12,22,73*,8,13,7,69*
COC(=O)[C@]12C[C@H](CC(=O)N3CCCCC3)C(=O)N(Cc3ccccc3)C1=C[C@H](C(C)(C)C)O[C@@H]2C,6,·,·,-2,1,·
CCOC(=O)c1cc2c(=Cc3ccc(N(C)C)cc3)c3ccccc3n2[n+]1C,-68,46*,-3,-22,-45,2
Nc1ccc(NC(=O)c2ccccc2)c2c1C(=O)c1ccccc1C2=O,13,10,2,-1,3,·
COC(=O)[C@]12C[C@H](CC(=O)N3CCC(c4ccccc4)CC3)C(=O)N(Cc3cccc4ccccc34)C1=C[C@H](C(C)C)O[C@@H]2C1CC1,-5,·,·,·,-3,·
CCOc1ccc2nc(NC(=O)Nc3ccccc3)sc2c1,-5,1,0,0,4,·
COCCN=c1scc(-c2cccs2)n1/N=C/c1ccc(O)c(O)c1O,55*,79*,16,5,-3,67*
COc1cccc(/C=N/Nc2ncnc3scc(-c4ccccc4)c23)c1O,8,45*,10,4,3,2
CN(C)c1cccc(/C=C2\CC3(OC(=O)c4ccco4)CCCN2C3)c1 (stereo not drawn),2,·,·,·,5,·
Clc1ccc2c(NNc3ccccc3Cl)ccnc2c1,-6,10,1,-1,4,·
O=C(CNc1cccc2ccccc12)N/N=C/c1ccc[nH]1,29,28,-3,1,3,·
CC(N=Cc1cccc(O)c1O)c1ccccc1 (stereo not drawn),·,66*,9,·,·,100*
Cc1ccc(C)c(N2C(=N)S/C(=C\c3ccc(-c4ccccc4C(=O)O)o3)C2=O)c1,34*,-13,7,-3,2,·
Nc1[nH]n(-c2ccccc2)c(=O)c1N=Nc1ccc2c(c1)OCO2,20,17,24,-13,6,·
Oc1c(Cl)cc(Cl)cc1/C=C/c1ccc2cccc(O)c2n1,7,37*,-3,-2,1,48*
CCN(CC)C(=O)CN1C(=O)C2CCCCN2C(=O)c2ccccc21 (stereo not drawn),5,·,·,·,0,·
C#CCNC(=O)C[C@@H]1C(=O)N2CCCC3=C2[C@@]1(C(=O)OC)CCCC3,-2,·,·,·,-2,·
O=C(NCCCc1ccccc1)OC1CC2CC1[C@H]1CCCCN1C2 (stereo partly drawn),3,·,·,·,11,·
CCCC1C2CN(C(C)C)CC=C2C(C#N)=C(N)C1(C#N)C#N (stereo not drawn),13,11,-8,11,24*,·
CCCCC(CC)CN=C(N)NC(N)=NCCCCCCN=C(N)NC(N)=NCC(CC)CCCC (stereo not drawn),·,55*,9,·,·,93*
C[C@H]1[C@@H](NC(=O)c2cccc(N(C)C)c2)CC[C@@]23CCCN2C(=O)CCC[C@@H]13,-2,·,·,·,-6,·
O=C(NCc1ccc(Cl)cc1)C1CCCN1C(=O)Nc1ccc(F)cc1 (stereo not drawn),-8,2,0,1,-6,·
CCc1ccc(C(=O)/C=C2\Sc3ccccc3NC2=O)cc1,-9,59*,3,10,6,93*
OCCOCCN1CCN(C2=Nc3ccccc3Sc3ccccc32)CC1,-4,4,3,-6,-4,·
COc1ccccc1OCC(=O)NCCNC(=O)COc1ccccc1OC,2,2,-4,8,-3,·
SMILES,mABHD4 FP,HTRA1 inhibitor,DAGLB inh,TCR-CD3 inh,SIAE primary,HTRA1 conf
CN(C)C1CCN(Cc2cc(COCc3ccccc3)c3cccnc3c2O)C1 (stereo not drawn),·,54*,8,·,·,76*
NC(=O)CC1Nc2cccc3cccc(c23)NC1=O (stereo not drawn),19,19,-3,16,13,·
COC(=O)C1CCN(C(=O)c2ccc(OC)c(S(=O)(=O)N3CCCc4ccccc43)c2)CC1,-1,-1,-4,4,-4,·
O=C(N/N=C\c1ccc([N+](=O)[O-])s1)c1cncc(Br)c1,2,56*,6,-2,-6,52*
C(=N\NC1=Nc2cccc3cccc1c23)/c1ccccn1,21,49*,9,4,-2,50*
COC(=O)[C@]12C[C@H](CC(=O)NCCC(C)C)C(=O)N(Cc3ccc4c(c3)OCO4)C1=C[C@H](C(C)(C)C)O[C@@H]2C,-7,·,·,0,4,·
O=C(Oc1c(CN2CCOCC2)cc(Cl)c2cccnc12)c1cccs1,7,44*,1,-8,9,11
COc1ccc2nc3ccccc3nc2c1N,24,49*,6,5,4,17
CCOc1ccc(S(=O)(=O)n2cc(-c3ccc(F)cc3)c(N)n2)cc1,-10,-11,-4,9,2,·
Oc1cc2ccccc2cc1-c1n[nH]c(=S)o1,23,48*,20,2,-4,49*
O=C(Oc1c(Cl)cc(Cl)c2cccnc12)c1cccs1,15,45*,-3,-5,10,24
Cc1ccc(S(=O)(=O)N2CCC(C(=O)N3CCCCCCC3)CC2)cc1C,-2,-3,-6,-7,0,·
O=C(Nc1ccc(N2CCOCC2)cc1)c1ccc2nc(-c3ccco3)c(-c3ccco3)nc2c1,12,0,10,0,-6,·
CCOc1cc(N2CCOCC2)c(OCC)cc1NC(=O)c1nn(CC)c(=O)c2ccccc12,4,41*,2,-3,1,45*
Cc1cc2cc(CNC(=S)Nc3ccc(OC(F)F)cc3)ccc2n1C,13,52*,22,14,4,5
O=c1c2ccccc2n(Cc2ccccc2)n1[C@@H](Cc1ccccc1)Cn1cc(C2CCCC2)nn1,4,·,·,·,8,·
C=CCN1C(=O)[C@H](CC(=O)NCCCCc2ccccc2)[C@@]2(C(=O)OCC)CCCC=C12,-4,·,·,·,-1,·
CCOC(=O)c1c(C)oc2c1c(C=NCc1ccccn1)c(O)c1ccccc12,34*,43*,6,1,18*,60*
Cc1nc(CNC(=O)CC2C(=O)NCCN2Cc2cccc(Oc3ccccc3)c2)cs1 (stereo not drawn),-5,44*,4,-5,7,-14
Oc1ccc(N=Nc2ccccc2C(F)(F)F)c2cccnc12,7,54*,1,-3,2,75*

# High-throughput results (PubChem)
